Assay results: ChEMBL document CHEMBL1811757, “Discovery of naturally occurring aurones that are potent allosteric inhibitors of hepatitis C virus RNA-dependent RNA polymerase” (J Med Chem, 2011)
Calls of active or inactive are those of the source. The calls are words filed in the database; no cut-off is given here.

Test system: not listed separately
Test: Inhibition of HCV genotype 1b J4 N-terminal His-tagged NS5Bdelta21 polymerase expressed in Escherichia coli C41(DE3) assessed as amount of double-stranded RNA synthesis
Set-up: species or system Hepatitis C virus isolate HC-J4
Conditions: not given
Work on `COc1cccc(OC)c1/C=C1\Oc2cccc(O)c2C1=O` yielded an IC50 of over 20 µM. `CCCCc1ccc(/C=C2\Oc3cc(OC)cc(OC)c3C2=O)cc1` showed an IC50 of over 20 µM. For `CCCCc1ccc(/C=C2\Oc3cccc(O)c3C2=O)cc1`, the IC50 was over 20 µM. Work on `O=C1/C(=C/c2ccccc2O)Oc2cc(O)cc(O)c21` yielded an IC50 of over 20 µM. `CC(C)c1ccc(/C=C2\Oc3cc(O)cc(O)c3C2=O)cc1` gave an IC50 of 3.1 µM. `COc1cc(OC)c2c(c1)O/C(=C\c1ccc(C3CCCCC3)cc1)C2=O` gave an IC50 of over 20 µM. For `O=C1/C(=C/c2ccccc2)Oc2cccc(O)c21`, the IC50 was 14.6 µM. Compound `O=C1/C(=C/c2ccc(O)cc2)Oc2cc(O)cc(O)c21` has an IC50 of 9.7 µM. Compound `O=C1/C(=C/c2ccc(F)cc2F)Oc2cccc(F)c21` has an IC50 of over 20 µM. With `O=C1/C(=C/c2ccccc2F)Oc2cccc(O)c21` the IC50 was over 20 µM. Work on `O=C1/C(=C/c2ccc(O)cc2)Oc2cc(O)ccc21` yielded an IC50 of over 20 µM. Work on `COc1cc(OC)c2c(c1)O/C(=C\c1ccccc1O)C2=O` yielded an IC50 of over 20 µM. Compound `CCCCc1ccc(/C=C2\Oc3cc(F)cc(F)c3C2=O)cc1` has an IC50 of over 20 µM. `O=C1/C(=C/c2ccc(O)cc2)Oc2cccc(O)c21` gave an IC50 of 5.9 µM. With `O=C1/C(=C/c2ccc(O)cc2O)Oc2cccc(O)c21` the IC50 was 2.6 µM. With `COc1cc(OC)c2c(c1)O/C(=C\c1ccc(O)cc1)C2=O` the IC50 was over 20 µM. For `O=C1/C(=C/c2ccc(O)cc2O)Oc2cc(O)cc(O)c21`, the IC50 was 5.8 µM. In the case of `CN1CCN(c2ccc(/C=C3\Oc4cccc(O)c4C3=O)cc2)CC1`, the IC50 is reported as 3.8 µM. For `O=C1/C(=C/c2ccccc2)Oc2cc(O)cc(O)c21`, the IC50 was 15.1 µM. For `CCCCc1ccc(/C=C2\Oc3ccccc3C2=O)cc1`, the IC50 was over 20 µM.

Test system: Hepatitis C virus isolate HC-J4
Test: Inhibition of HCV genotype 1b J4 N-terminal His-tagged NS5Bdelta21 polymerase expressed in Escherichia coli C41(DE3) assessed as amount of double-stranded RNA synthesis at 20 uM
Conditions: not given
With `COc1cccc(OC)c1/C=C1\Oc2cccc(O)c2C1=O` the inhibition was 47%. `CCCCc1ccc(/C=C2\Oc3cc(OC)cc(OC)c3C2=O)cc1` showed an inhibition of 3%. Work on `CCCCc1ccc(/C=C2\Oc3cccc(O)c3C2=O)cc1` yielded an inhibition of 42.7%. For `O=C1/C(=C/c2ccccc2O)Oc2cc(O)cc(O)c21`, the inhibition was 33%. In the case of `CC(C)c1ccc(/C=C2\Oc3cc(O)cc(O)c3C2=O)cc1`, the inhibition is reported as 78%. `COc1cc(OC)c2c(c1)O/C(=C\c1ccc(C3CCCCC3)cc1)C2=O` showed an inhibition of 2%. Work on `O=C1/C(=C/c2ccccc2)Oc2cccc(O)c21` yielded an inhibition of 57%. Work on `O=C1/C(=C/c2ccc(O)cc2)Oc2cc(O)cc(O)c21` yielded an inhibition of 61%. Compound `O=C1/C(=C/c2ccc(F)cc2F)Oc2cccc(F)c21` has an inhibition of 10%. `O=C1/C(=C/c2ccccc2F)Oc2cccc(O)c21` showed an inhibition of 58%. `O=C1/C(=C/c2ccc(O)cc2)Oc2cc(O)ccc21` gave an inhibition of 35%. Work on `COc1cc(OC)c2c(c1)O/C(=C\c1ccccc1O)C2=O` yielded an inhibition of 0.7%. Work on `O=C1/C(=C/c2ccc(O)cc2)Oc2cccc(O)c21` yielded an inhibition of 60%. `O=C1/C(=C/c2ccc(O)cc2O)Oc2cccc(O)c21` showed an inhibition of 94%. In the case of `COc1cc(OC)c2c(c1)O/C(=C\c1ccc(O)cc1)C2=O`, the inhibition is reported as 37%. `O=C1/C(=C/c2ccc(O)cc2O)Oc2cc(O)cc(O)c21` showed an inhibition of 81%. Work on `CN1CCN(c2ccc(/C=C3\Oc4cccc(O)c4C3=O)cc2)CC1` yielded an inhibition of 94%. `O=C1/C(=C/c2ccccc2)Oc2cc(O)cc(O)c21` showed an inhibition of 59%.

Test system: Hepatitis C virus
Test: Antiviral activity against HCV JFH-1 assessed as inhibition of viral replication by cell based assay
Assay type: functional, organism-based, Hepacivirus hominis
Conditions: not given
Compound `O=C1/C(=C/c2ccc(O)cc2)Oc2cc(O)cc(O)c21` has an IC50 of 40 µM. For `O=C1/C(=C/c2ccc(O)cc2)Oc2cccc(O)c21`, the IC50 was 18 µM.

Test system: Hepatitis C virus isolate HC-J4
Test: Ratio of IC50 for HCV genotype 1b J4 NS5Bdelta21 polymerase P495L mutant to IC50 for HCV genotype 1b J4 wild type N-terminal His-tagged NS5Bdelta21 polymerase
Conditions: not given
In short: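 IC50 measured in cell-free poly U/ATP double-stranded RNA synthesis assay for purified His-tagged NS5BΔ21 P495L mutant and wild type, both prepared identically by Ni-NTA purification. Mutant IC50 divided by wild-type IC50 and reported as fold difference. A Thumb Pocket I benzimidazole inhibitor served as control.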
`CC(=O)Nc1ccc(-c2ccc(Cl)cc2)c(COc2ccc(-c3nc4cc(C(=O)O)ccc4n3C3CCCCC3)cc2)c1` gave a Ratio IC50 of 10. `O=C1/C(=C/c2ccc(O)cc2)Oc2cccc(O)c21` gave a Ratio IC50 of 6.

Test system: Huh-7
Test: Cytotoxicity against human HuH7 cells up to 512 uM after 72 hrs by MTT assay
Assay type: cell-based
Conditions: huh-7, 72 h
In short: (§1)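 Cells trypsinized in exponential growth and plated at 2000 (HuH7) or 1000 (HEK293) per well. Allowed to attach 96 h at 37°C, 5% CO2. Drug diluted in medium with 1% DMSO final, then 72 h at 37°C, 5% CO2. Viability read by MTT colorimetric assay.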
For `COc1cccc(OC)c1/C=C1\Oc2cccc(O)c2C1=O`, the Activity was “Non-toxic”. With `CCCCc1ccc(/C=C2\Oc3cc(OC)cc(OC)c3C2=O)cc1` the Activity was “Non-toxic”. For `CCCCc1ccc(/C=C2\Oc3cccc(O)c3C2=O)cc1`, the Activity was “Non-toxic”. For `O=C1/C(=C/c2ccccc2O)Oc2cc(O)cc(O)c21`, the Activity was “Non-toxic”. In the case of `CC(C)c1ccc(/C=C2\Oc3cc(O)cc(O)c3C2=O)cc1`, the Activity is reported as “Non-toxic”. For `COc1cc(OC)c2c(c1)O/C(=C\c1ccc(C3CCCCC3)cc1)C2=O`, the Activity was “Non-toxic”. For `O=C1/C(=C/c2ccccc2)Oc2cccc(O)c21`, the Activity was “Non-toxic”. With `O=C1/C(=C/c2ccc(O)cc2)Oc2cc(O)cc(O)c21` the Activity was “Non-toxic”. In the case of `O=C1/C(=C/c2ccc(F)cc2F)Oc2cccc(F)c21`, the Activity is reported as “Non-toxic”. In the case of `O=C1/C(=C/c2ccccc2F)Oc2cccc(O)c21`, the Activity is reported as “Non-toxic”. In the case of `O=C1/C(=C/c2ccc(O)cc2)Oc2cc(O)ccc21`, the Activity is reported as “Non-toxic”. For `COc1cc(OC)c2c(c1)O/C(=C\c1ccccc1O)C2=O`, the Activity was “Non-toxic”. For `CCCCc1ccc(/C=C2\Oc3cc(F)cc(F)c3C2=O)cc1`, the Activity was “Non-toxic”. With `O=C1/C(=C/c2ccc(O)cc2)Oc2cccc(O)c21` the Activity was “Non-toxic”. With `O=C1/C(=C/c2ccc(O)cc2O)Oc2cccc(O)c21` the Activity was “Non-toxic”. For `COc1cc(OC)c2c(c1)O/C(=C\c1ccc(O)cc1)C2=O`, the Activity was “Non-toxic”. For `O=C1/C(=C/c2ccc(O)cc2O)Oc2cc(O)cc(O)c21`, the Activity was “Non-toxic”. With `CN1CCN(c2ccc(/C=C3\Oc4cccc(O)c4C3=O)cc2)CC1` the Activity was “Non-toxic”. For `O=C1/C(=C/c2ccccc2)Oc2cc(O)cc(O)c21`, the Activity was “Non-toxic”. In the case of `CCCCc1ccc(/C=C2\Oc3ccccc3C2=O)cc1`, the Activity is reported as “Non-toxic”.

Test system: HEK293
Test: Cytotoxicity against human HEK293 cells up to 512 uM after 72 hrs by MTT assay
Assay type: cell-based
Conditions: hek293, 72 h
In short: as §1
With `COc1cccc(OC)c1/C=C1\Oc2cccc(O)c2C1=O` the Activity was “Non-toxic”. For `CCCCc1ccc(/C=C2\Oc3cc(OC)cc(OC)c3C2=O)cc1`, the Activity was “Non-toxic”. For `CCCCc1ccc(/C=C2\Oc3cccc(O)c3C2=O)cc1`, the Activity was “Non-toxic”. With `O=C1/C(=C/c2ccccc2O)Oc2cc(O)cc(O)c21` the Activity was “Non-toxic”. In the case of `CC(C)c1ccc(/C=C2\Oc3cc(O)cc(O)c3C2=O)cc1`, the Activity is reported as “Non-toxic”. For `COc1cc(OC)c2c(c1)O/C(=C\c1ccc(C3CCCCC3)cc1)C2=O`, the Activity was “Non-toxic”. For `O=C1/C(=C/c2ccccc2)Oc2cccc(O)c21`, the Activity was “Non-toxic”. For `O=C1/C(=C/c2ccc(O)cc2)Oc2cc(O)cc(O)c21`, the Activity was “Non-toxic”. In the case of `O=C1/C(=C/c2ccc(F)cc2F)Oc2cccc(F)c21`, the Activity is reported as “Non-toxic”. In the case of `O=C1/C(=C/c2ccccc2F)Oc2cccc(O)c21`, the Activity is reported as “Non-toxic”. With `O=C1/C(=C/c2ccc(O)cc2)Oc2cc(O)ccc21` the Activity was “Non-toxic”. In the case of `COc1cc(OC)c2c(c1)O/C(=C\c1ccccc1O)C2=O`, the Activity is reported as “Non-toxic”. For `CCCCc1ccc(/C=C2\Oc3cc(F)cc(F)c3C2=O)cc1`, the Activity was “Non-toxic”. In the case of `O=C1/C(=C/c2ccc(O)cc2)Oc2cccc(O)c21`, the Activity is reported as “Non-toxic”. With `O=C1/C(=C/c2ccc(O)cc2O)Oc2cccc(O)c21` the Activity was “Non-toxic”. In the case of `COc1cc(OC)c2c(c1)O/C(=C\c1ccc(O)cc1)C2=O`, the Activity is reported as “Non-toxic”. With `O=C1/C(=C/c2ccc(O)cc2O)Oc2cc(O)cc(O)c21` the Activity was “Non-toxic”. In the case of `CN1CCN(c2ccc(/C=C3\Oc4cccc(O)c4C3=O)cc2)CC1`, the Activity is reported as “Non-toxic”. With `O=C1/C(=C/c2ccccc2)Oc2cc(O)cc(O)c21` the Activity was “Non-toxic”. In the case of `CCCCc1ccc(/C=C2\Oc3ccccc3C2=O)cc1`, the Activity is reported as “Non-toxic”.

Test system: RNA-directed RNA polymerase (Hepacivirus hominis), O39930 [H95Q]
Sequence (O39930 entry or part of it H95Q): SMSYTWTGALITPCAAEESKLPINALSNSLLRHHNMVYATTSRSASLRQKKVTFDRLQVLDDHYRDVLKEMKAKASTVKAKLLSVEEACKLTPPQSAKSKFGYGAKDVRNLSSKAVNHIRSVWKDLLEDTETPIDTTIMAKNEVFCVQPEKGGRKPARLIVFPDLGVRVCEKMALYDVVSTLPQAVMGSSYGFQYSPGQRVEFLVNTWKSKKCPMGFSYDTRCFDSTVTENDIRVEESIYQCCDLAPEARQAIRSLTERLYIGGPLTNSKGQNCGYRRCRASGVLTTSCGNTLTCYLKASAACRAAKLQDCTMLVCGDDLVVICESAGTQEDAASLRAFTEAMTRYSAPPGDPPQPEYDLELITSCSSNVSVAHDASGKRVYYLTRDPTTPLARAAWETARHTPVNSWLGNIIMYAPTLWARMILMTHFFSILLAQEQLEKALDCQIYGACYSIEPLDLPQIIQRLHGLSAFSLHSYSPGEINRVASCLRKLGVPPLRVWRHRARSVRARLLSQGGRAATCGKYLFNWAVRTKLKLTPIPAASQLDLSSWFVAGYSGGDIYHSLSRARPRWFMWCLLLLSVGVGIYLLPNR
Test: Inhibition of HCV genotype 1b J4 NS5Bdelta21 polymerase H95Q mutant expressed in Escherichia coli C41(DE3) assessed as amount of double-stranded RNA synthesis
Conditions: Hepatitis C virus isolate HC-J4
In short: (§2)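 N-terminal His6-tagged NS5BΔ21 (C-terminal 21 residues removed) point mutants, made by site-directed mutagenesis, sequence-verified and purified like wild type: Ni-NTA affinity, imidazole elution, dialysis into Tris pH 7.5/sodium acetate/DTT/EDTA/10% glycerol. Cell-free assay quantifies double-stranded RNA synthesized on poly U homopolymeric template with ATP. IC50 determined per mutant.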
With `O=C1/C(=C/c2ccc(O)cc2)Oc2cccc(O)c21` the inhibition was “Active”.

Test system: RNA-directed RNA polymerase (Hepacivirus hominis), O39930 [C316Y]
Sequence (O39930 entry or part of it C316Y): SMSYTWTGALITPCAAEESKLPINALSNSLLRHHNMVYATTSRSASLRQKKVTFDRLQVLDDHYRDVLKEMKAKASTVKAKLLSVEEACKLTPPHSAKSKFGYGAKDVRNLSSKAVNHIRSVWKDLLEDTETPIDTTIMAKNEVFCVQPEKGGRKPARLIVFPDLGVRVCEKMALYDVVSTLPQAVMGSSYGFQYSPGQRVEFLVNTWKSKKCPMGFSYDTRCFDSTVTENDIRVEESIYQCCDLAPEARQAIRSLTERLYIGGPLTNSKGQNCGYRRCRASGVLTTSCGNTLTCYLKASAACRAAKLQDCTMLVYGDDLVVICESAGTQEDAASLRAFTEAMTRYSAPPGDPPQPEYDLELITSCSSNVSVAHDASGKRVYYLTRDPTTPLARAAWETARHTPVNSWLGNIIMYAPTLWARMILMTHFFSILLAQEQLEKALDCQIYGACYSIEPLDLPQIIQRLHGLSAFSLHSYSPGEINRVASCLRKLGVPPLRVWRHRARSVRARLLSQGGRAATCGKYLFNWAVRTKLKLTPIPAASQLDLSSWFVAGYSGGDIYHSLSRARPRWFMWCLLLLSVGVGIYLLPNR
Test: Inhibition of HCV genotype 1b J4 NS5Bdelta21 polymerase C316Y mutant expressed in Escherichia coli C41(DE3) assessed as amount of double-stranded RNA synthesis
Conditions: Hepatitis C virus isolate HC-J4
In short: as §2
With `O=C1/C(=C/c2ccc(O)cc2)Oc2cccc(O)c21` the inhibition was “Active”.

Test system: RNA-directed RNA polymerase (Hepacivirus hominis), O39930 [M423T]
Sequence (O39930 entry or part of it M423T): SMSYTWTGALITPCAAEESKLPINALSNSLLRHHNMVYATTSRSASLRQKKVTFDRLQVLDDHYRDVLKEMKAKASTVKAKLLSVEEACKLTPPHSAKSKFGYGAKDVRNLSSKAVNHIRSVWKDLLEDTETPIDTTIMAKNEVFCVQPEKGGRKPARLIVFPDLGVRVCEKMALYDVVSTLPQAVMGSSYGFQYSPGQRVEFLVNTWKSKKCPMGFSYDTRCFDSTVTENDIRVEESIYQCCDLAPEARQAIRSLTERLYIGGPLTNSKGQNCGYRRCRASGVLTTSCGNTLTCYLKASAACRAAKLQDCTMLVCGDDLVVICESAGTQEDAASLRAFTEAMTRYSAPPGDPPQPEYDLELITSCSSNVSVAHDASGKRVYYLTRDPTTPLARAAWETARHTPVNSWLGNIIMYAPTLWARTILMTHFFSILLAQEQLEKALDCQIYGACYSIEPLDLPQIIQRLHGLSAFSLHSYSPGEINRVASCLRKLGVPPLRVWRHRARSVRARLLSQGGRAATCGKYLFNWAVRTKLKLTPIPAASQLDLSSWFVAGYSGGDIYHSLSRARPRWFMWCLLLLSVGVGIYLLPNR
Test: Inhibition of HCV genotype 1b J4 NS5Bdelta21 polymerase M423T mutant expressed in Escherichia coli C41(DE3) assessed as amount of double-stranded RNA synthesis
Conditions: Hepatitis C virus isolate HC-J4
In short: as §2
For `O=C1/C(=C/c2ccc(O)cc2)Oc2cccc(O)c21`, the inhibition was “Active”.
